“Also recorded” adds a separate entry of the source. Where two headings read alike, the source gives them in different places.
Columns and labels:
RAD51 [1] = target: T1, RAD51 (Homo sapiens, UniProt Q06609); experiment: Fluorescence polarization-based RAD51-DNA binding assay; conditions: for ssDNA binding IC50: Stim: compound is a stimulator
T1 sequence (Q06609 1-339): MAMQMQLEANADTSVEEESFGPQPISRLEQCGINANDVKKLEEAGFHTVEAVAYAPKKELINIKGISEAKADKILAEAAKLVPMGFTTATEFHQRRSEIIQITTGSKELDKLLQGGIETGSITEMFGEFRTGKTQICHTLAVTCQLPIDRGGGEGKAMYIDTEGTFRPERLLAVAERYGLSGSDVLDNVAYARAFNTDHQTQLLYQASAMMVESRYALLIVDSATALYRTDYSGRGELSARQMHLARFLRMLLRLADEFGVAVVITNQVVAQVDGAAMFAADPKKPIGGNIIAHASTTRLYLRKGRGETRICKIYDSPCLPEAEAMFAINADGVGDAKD

RAD51 [2] = target: T1, RAD51; experiment: Gel-based D-loop assay; assay type: biochemical
293-SA-GFP cells [3] = conditions: previously demonstrated; cited from earlier work
293-DR-GFP cells [4] = experiment: DR-GFP assay of cellular HR activity; assay type: cell-based, human; conditions: 24 h, relative to 1 and 8
[5] = Stability on exposure to air; assay type: physicochemical; conditions: room temperature; oxidizes to compound 8
[6] = test system: U2OS, PC-3, and MCF-7 tumor cell lines; experiment: Clonogenic survival assay after ionizing radiation; assay type: cell-based; conditions: compound given immediately after irradiation, for the duration of outgrowth
Method in brief: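 X-ray irradiation at 1.5 Gy/min of subconfluent flask cultures, then trypsinized and seeded at 1000–1500 cells/well in complete medium with 0.5% DMSO plus compound at the indicated dose. Grown 7–11 days until colonies reached at least 50 cells, then fixed and stained in 6% glutaraldehyde + 0.5% crystal violet. Colonies counted automatically. PC-3 kept in DMEM:F12 (1:1), 10% FCS, penicillin/streptomycin.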

293-DR-GFP cells [7] = experiment: RAD51 cytological focus formation after irradiation; assay type: cell-based, human; conditions: IR-induced, 8 h time course
[8] = target: T2, S. cerevisiae Rad51 and Rad52 proteins (Saccharomyces cerevisiae, UniProt P25454); experiment: Gel-based D-loop assay with yeast recombinase; assay type: biochemical; conditions: selectivity versus human RAD51
T2 sequence (P25454 1-400): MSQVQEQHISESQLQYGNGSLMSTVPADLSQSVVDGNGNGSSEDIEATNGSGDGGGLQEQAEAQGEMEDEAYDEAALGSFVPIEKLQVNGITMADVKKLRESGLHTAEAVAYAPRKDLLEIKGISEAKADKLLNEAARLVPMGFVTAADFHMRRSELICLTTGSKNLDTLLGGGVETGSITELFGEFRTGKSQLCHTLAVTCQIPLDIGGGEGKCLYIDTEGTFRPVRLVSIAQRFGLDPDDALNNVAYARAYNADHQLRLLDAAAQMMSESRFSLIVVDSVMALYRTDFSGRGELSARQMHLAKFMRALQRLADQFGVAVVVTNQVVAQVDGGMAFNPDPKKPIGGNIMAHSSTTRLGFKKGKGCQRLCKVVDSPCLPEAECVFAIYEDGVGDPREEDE

E. coli RecA protein = E. coli RecA protein (Escherichia coli, UniProt P0A7G6); experiment: Gel-based D-loop assay with bacterial recombinase; assay type: biochemical; conditions: selectivity versus human RAD51
Chain of E. coli RecA protein (P0A7G6 whole entry): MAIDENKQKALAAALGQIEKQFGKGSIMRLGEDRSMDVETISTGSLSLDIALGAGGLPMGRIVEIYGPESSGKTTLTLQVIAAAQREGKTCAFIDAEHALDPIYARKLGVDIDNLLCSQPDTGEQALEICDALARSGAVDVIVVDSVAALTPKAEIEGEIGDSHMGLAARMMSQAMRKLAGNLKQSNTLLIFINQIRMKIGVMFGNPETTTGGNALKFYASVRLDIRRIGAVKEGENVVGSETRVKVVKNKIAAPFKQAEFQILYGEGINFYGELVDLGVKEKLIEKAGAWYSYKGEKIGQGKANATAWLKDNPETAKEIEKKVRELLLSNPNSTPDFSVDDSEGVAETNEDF

293-SA-GFP cells [9] = experiment: Single-strand annealing; assay type: cell-based, human; conditions: concentration range that inhibits HR, 24 h post-transfection
Method in brief: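 Cells electroporated in Opti-MEM with 37.5 μg/mL I-SceI plasmid (pCBASce) or empty pCAGGS vector at 325 V, 975 μF. Then seeded in complete DMEM + 0.5% DMSO with compound and grown out 24 h. Harvested into PBS with 1 μg/mL 7-AAD for flow cytometry, gating out dead/apoptotic cells by size, shape and 7-AAD. Read-out is the GFP-positive fraction of live cells; three replicates, standard error.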

SMILES | ssDNA binding IC50 (RAD51 [1]) | D-loop inhibitory activity (in words) (RAD51 [2]) | influence on RAD51-ssDNA binding (in words) (RAD51 [1]) | other results
COc1ccc2c(c1)nc(-c1ccc(N(C)C)cc1)c1cccn12 [Compound 8, 4-(7-Methoxypyrrolo[1,2-a]quinoxalin-4-yl)-N,N-dimethylaniline] | Stim |  |  | 
O=[N+]([O-])c1ccc(-c2nc3ccccc3n3cccc23)cc1 [Compound 9f, 4-(4-Nitrophenyl)pyrrolo[1,2-a]quinoxaline] |  | significantly decreased |  | 
c1ccc2c(c1)nc(-c1ccc(N3CCOCC3)cc1)c1cccn12 [Compound 9j, 4-(4-(Pyrrolo[1,2-a]quinoxalin-4-yl)phenyl)morpholine] |  | allow for D-loop inhibition |  | 
O=[N+]([O-])c1cccc(-c2nc3ccccc3n3cccc23)c1 [Compound 9b, 4-(3-Nitrophenyl)pyrrolo[1,2-a]quinoxaline] |  |  | modest influence | 
O=C1C(Cl)=C(N2CCOCC2)C(=O)N1c1ccc(Cl)c(Cl)c1 [RI-1] |  |  |  | effect on SSA activity (in words) (293-SA-GFP cells [3]): elevated levels of SSA activity
COc1ccc2c(c1)NC(c1ccc(N(C)C)cc1)c1cccn1-2 (racemic) [Compound 7, 4-(7-Methoxy-4,5-dihydropyrrolo[1,2-a][13]quinoxalin-4-yl)-N,N-dimethylaniline] | Stim |  | significant stimulatory activity | Emax (RAD51 [1]; read-out: ssDNA binding max effect, ↑ compound stimulates RAD51-ssDNA binding): 47 ± 33%; inhibitory activity in cell-based HR assay (in words) (293-DR-GFP cells [4]): comparable to that of 1 and 8; stability when exposed to air (in words) [5]: not stable
C1=C(c2nc3ccccc3n3cccc23)CCCC1 [Compound 11c, 4-(Cyclohex-1-en-1-yl)pyrrolo[1,2-a]quinoxaline] | Stim | weak | modest influence | 
FC(F)(F)Oc1ccc(-c2nc3ccccc3n3cccc23)cc1 [Compound 9e, 4-(4-(Trifluoromethoxy)phenyl)pyrrolo[1,2-a]quinoxaline] | Stim | significantly decreased |  | 
CN(C)c1ccc(-c2nc3ccccc3n3cccc23)cc1 [Compound 9a, N,N-Dimethyl-4-(pyrrolo[1,2-a]quinoxalin-4-yl)aniline] | Stim | allow for D-loop inhibition | modest influence | 
Oc1ccc(-c2nc3ccccc3n3cccc23)cc1 [Compound 9d, 4-(Pyrrolo[1,2-a]quinoxalin-4-yl)phenol] |  | significantly decreased |  | 
c1ccc2c(c1)nc(-c1ccncc1)c1cccn12 [Compound 11b, 4-(Pyridin-4-yl)pyrrolo[1,2-a]quinoxaline] |  | moderate |  | 
c1ccc2c(c1)nc(-c1ccc(N3CCCC3)cc1)c1cccn12 [Compound 9i, 4-(4-(Pyrrolidin-1-yl)phenyl)pyrrolo[1,2-a]quinoxaline] | Stim | significantly decreased | modest influence | 
Nc1cccc(-c2nc3ccccc3n3cccc23)c1 [Compound 9c, 3-(Pyrrolo[1,2-a]quinoxalin-4-yl)aniline] |  | decreased |  | 
Nc1ccc(-c2nc3ccccc3n3cccc23)cc1 [Compound 9g, 4-(Pyrrolo[1,2-a]quinoxalin-4-yl)aniline] |  | allow for D-loop inhibition |  | 
COc1ccc2c(c1)nc(-c1ccc(O)cc1)c1cccn12 [Compound 12a, 4-(7-Methoxypyrrolo[1,2-a]quinoxalin-4-yl)phenol] |  |  | relatively strong ssDNA binding inhibition | 
CCNc1ccc(-c2nc3ccccc3n3cccc23)cc1 [Compound 9h, N-Ethyl-4-(pyrrolo[1,2-a]quinoxalin-4-yl)aniline] |  | allow for D-loop inhibition | almost no impact | sensitization of cancer cells to radiation, clonogenic survival (in words) [6]: significantly sensitizes; appearance of RAD51 subnuclear foci in response to DNA damage (in words) (293-DR-GFP cells [7]): does not inhibit; inhibition of D-loop activity of Saccharomyces cerevisiae Rad51 (in words) [8]: no significant inhibition; inhibition of D-loop activity of Escherichia coli RecA (in words) (E. coli RecA protein): no significant inhibition; effect on SSA activity (in words) (293-SA-GFP cells [9]): does not stimulate SSA
Nc1ccc(-c2nc3cc(OCCF)ccc3n3cccc23)cc1 [Compound 15b, 4-(7-(2-Fluoroethoxy)pyrrolo[1,2-a]quinoxalin-4-yl)aniline] | Stim |  | stimulators; also recorded: modest effects | 
c1cncc(-c2nc3ccccc3n3cccc23)c1 [Compound 11a, 4-(Pyridin-3-yl)pyrrolo[1,2-a]quinoxaline] |  | moderate |  | 

More lines, main results first:

ssDNA binding IC50 (RAD51 [1]) | D-loop inhibitory activity (in words) (RAD51 [2]) | influence on RAD51-ssDNA binding (in words) (RAD51 [1]) | SMILES | other results
Stim | weak | modest influence | c1ccc2c(-c3nc4ccccc4n4cccc34)cccc2c1 [Compound 11d, 4-(Naphthalen-1-yl)pyrrolo[1,2-a]quinoxaline] | 
Stim | nearly absent |  | CN(C)c1ccc(-c2nc3cc(F)ccc3n3cccc23)cc1 [Compound 12j, 4-(7-Fluoropyrrolo[1,2-a]quinoxalin-4-yl)-N,N-dimethylaniline] | 
Stim | nearly absent |  | CN(C)c1ccc(-c2nc3cc(F)c(F)cc3n3cccc23)cc1 [Compound 12m, 4-(7,8-Difluoropyrrolo[1,2-a]quinoxalin-4-yl)-N,N-dimethylaniline] | 
Stim |  | stimulators | CCCOc1ccc2c(c1)nc(-c1ccc(N)cc1)c1cccn12 [Compound 15a, 4-(7-Propoxypyrrolo[1,2-a]quinoxalin-4-yl)aniline] | 
 | slight improvement |  | COc1ccc2c(c1)nc(-c1cccnc1)c1cccn12 [Compound 13a, 7-Methoxy-4-(pyridin-3-yl)pyrrolo[1,2-a]quinoxaline] | 
 | slight improvement |  | Oc1ccc2c(c1)nc(-c1cccnc1)c1cccn12 [Compound 13b, 4-(Pyridin-3-yl)pyrrolo[1,2-a]quinoxalin-7-ol] | 
 |  | only weakly influenced | COc1ccc2c(c1)nc(-c1ccc(N)cc1)c1cccn12 [Compound 12c, 4-(7-Methoxypyrrolo[1,2-a]quinoxalin-4-yl)aniline] | 
 |  | modest effects | Nc1ccc(-c2nc3cc(O)ccc3n3cccc23)cc1 [Compound 12f, 4-(4-Aminophenyl)pyrrolo[1,2-a]quinoxalin-7-ol] | inhibitory activity in cell-based HR assay (in words) (293-DR-GFP cells [4]): comparable or slightly less inhibitory activity
Stim |  | only weakly influenced | CN(C)c1ccc(-c2nc3cc(O)ccc3n3cccc23)cc1 [Compound 12g, 4-(4-(Dimethylamino)phenyl)pyrrolo[1,2-a]quinoxalin-7-ol] | inhibitory activity in cell-based HR assay (in words) (293-DR-GFP cells [4]): comparable or slightly less inhibitory activity
Stim |  | stimulators | COc1ccc2c(c1)nc(-c1ccc([N+](=O)[O-])cc1)c1cccn12 [Compound 12b, 7-Methoxy-4-(4-nitrophenyl)pyrrolo[1,2-a]quinoxaline] | 
Stim |  | stimulators | CN(C)c1ccc(-c2nc3cc(OC(C)(C)C(N)=O)ccc3n3cccc23)cc1 [Compound 16, 2-((4-(4-(Dimethylamino)phenyl)pyrrolo[1,2-a]quinoxalin-7-yl)-oxy)-2-methylpropanamide] | 

— paper PMC5473336 (Journal of medicinal chemistry, 2016)
